A selection: hits, their analogues and other compounds. The true share with any hit is near 2.3%.
TRPC4 block: inhibitors of mouse TRPC4 channel | Q9QUQ5 | HEK293 TRPC4beta/mu-opioid, DAMGO-evoked Fluo4 calcium flux; active compounds read low | B-score at 10 µM | hit rate 0.39% among 300,000 | AID 2247;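 active = B-score over 3 SD under the library average, no early fluorescence shift, positive overall ratio signal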
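material = TRPC4beta/mu-opioid receptor HEK293 cell line | probe or stimulus = sequential submaximal and maximal DAMGO stimulation | compound dosing = one concentration per compound | measured by = Fluo4 Ca2+ flux fluorescence | evaluation = integrated fluorescence ratio relative to baseline, converted to per-well B score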
TRPC6 activator: activates the mouse TRPC6 cation channel | B-score at 10 µM | hit rate 0.13% among 310,000 | Q61143 | HEK293-TRPC6 membrane potential dye fluorescence; active compounds read high | AID 2550;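 active = B-score of the integrated fluorescence ratio above library mean plus 3 SD, and starting fluorescence ratio within library mean plus 5 SD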;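 also: higher score means more depolarization so channel activation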
Target sequence (Q61143 whole entry, looked up): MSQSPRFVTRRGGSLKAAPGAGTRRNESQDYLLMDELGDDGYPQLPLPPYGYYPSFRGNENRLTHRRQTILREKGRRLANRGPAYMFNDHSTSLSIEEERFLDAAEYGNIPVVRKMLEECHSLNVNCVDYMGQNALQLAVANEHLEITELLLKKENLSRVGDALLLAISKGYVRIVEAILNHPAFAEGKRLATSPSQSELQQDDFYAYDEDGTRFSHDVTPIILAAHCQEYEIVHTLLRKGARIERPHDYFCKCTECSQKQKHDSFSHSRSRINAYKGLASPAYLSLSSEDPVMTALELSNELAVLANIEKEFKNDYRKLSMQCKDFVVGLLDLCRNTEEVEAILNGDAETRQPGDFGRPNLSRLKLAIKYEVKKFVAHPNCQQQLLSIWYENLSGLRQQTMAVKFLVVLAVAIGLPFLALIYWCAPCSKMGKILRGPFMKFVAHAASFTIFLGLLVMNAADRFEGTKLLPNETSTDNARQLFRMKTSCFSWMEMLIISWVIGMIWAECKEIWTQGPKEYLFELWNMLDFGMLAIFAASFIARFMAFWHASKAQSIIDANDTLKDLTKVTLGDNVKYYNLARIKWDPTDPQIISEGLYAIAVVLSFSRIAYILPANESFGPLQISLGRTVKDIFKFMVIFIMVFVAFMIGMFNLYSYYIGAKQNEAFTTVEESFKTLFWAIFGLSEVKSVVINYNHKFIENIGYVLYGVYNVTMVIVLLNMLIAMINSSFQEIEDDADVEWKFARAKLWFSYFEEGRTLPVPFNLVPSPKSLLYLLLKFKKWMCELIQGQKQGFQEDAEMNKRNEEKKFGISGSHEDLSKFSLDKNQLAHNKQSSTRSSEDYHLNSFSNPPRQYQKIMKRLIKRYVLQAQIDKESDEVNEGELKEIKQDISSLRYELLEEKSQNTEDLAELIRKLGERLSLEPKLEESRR
TRPC6 inhibitor: inhibitors of mouse TRPC6 channel | B-score at 10 µM | HEK293-TRPC6, membrane potential dye, ACh-evoked depolarization; active compounds read low | Q61143 | hit rate 1.1% among 310,000;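 active = B-score under library mean minus 3 SD, initial fluorescence not abnormally high, positive integrated signal ratio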;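 also: B-score derived from integrated fluorescence ratio over the kinetic read; more negative B-score means stronger inhibition of depolarization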
TRPC4 act: activators of mouse TRPC4 channel | B-score at 10 µM | HEK293 TRPC4beta/mu-opioid, Fluo4 calcium fluorescence; active compounds read high | hit rate 0.49% among 310,000 | AID 2237 | Q9QUQ5;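 active = B-score above 5 SD of library B-scores, and initial fluorescence ratio not above library mean plus 5 SD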;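 also: positive B-score marks a calcium rise read as TRPC4 activation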
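Assay system: HEK293 cells stably co-expressing mouse TRPC4beta and mu-opioid receptor / Timing: Fluo4 dye loading 45 min at room temperature, 110 s recording / Signal: Fluo4 calcium-sensitive dye fluorescence, kinetic, 1 Hz baseline / Read-out: integrated baseline-normalised fluorescence ratio, converted to per-well B score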
TRPC4 potent: allosterically enhances the mouse TRPC4 cation channel; Q9QUQ5; HEK293 TRPC4beta/mu-opioid, DAMGO EC20, Fluo-4 Ca2+ flux; active compounds read high; B-score at 10 µM; hit rate 0.42% among 310,000; AID 2227;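 active = B-score of calcium response area above 5 SD of library B-scores, with initial fluorescence ratio within 5 SD of library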
TRPC4 sel inh 2: mouse TRPC4 off-target activity of TRPC6 inhibitors, second screen. shares compounds with TRPC6 inhibitor. HEK293 TRPC4/MOR, membrane potential dye fluorescence; channel activated by saturating DAMGO dose. inhibition, % at 10 µM. hit rate 42% among 920. AID 2776;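 active = compounds whose fluorescence signal differed from control wells by over 3 SD, either direction, in both duplicate plates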
TRPC4 spec: mouse TRPC4 off-target activity of TRPC6 inhibitors; HEK293 TRPC4/mu-opioid, membrane potential fluorescence; shares compounds with TRPC6 inhibitor; activity change, negative = inhibition, % at 10 µM; hit rate 61% among 920;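 active = rise or fall in signal beyond 3 SD of buffer-only wells in both replicate plates, either sign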;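 also: integrated kinetic ratio of fluorescence range over baseline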
HEK293 MPD ctr 2-1: second check of TRPC6 inhibitor effects in parental HEK293 cells. shares compounds with TRPC6 inhibitor. parental HEK293 membrane potential dye fluorescence; maximal acetylcholine challenge after compound addition. signal change vs control, % at 10 µM. hit rate 31% among 920;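 active = membrane potential signal moving either way by over 3 SD of the maximum-effect control, in both duplicate plates, meaning non-specific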
HEK293 MPD ctr-1: counter-screen for TRPC6 inhibitors: effect in parental HEK293 cells; membrane potential signal change, % at 10 µM; parental HEK293 membrane potential dye fluorescence; hit rate 60% among 920; shares compounds with TRPC6 inhibitor; AID 2780;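 active = membrane potential signal shifting up or down by more than 3 SD of buffer-only wells, on both duplicate plates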
HEK293 MPD ctr-2: checks TRPC6 modulator effects in parental HEK293 cells. shares compounds with TRPC6 inhibitor. membrane potential dye fluorescence. membrane potential signal change, % at 10 µM. hit rate 51% among 2,400;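 active = membrane potential signal moves up or down beyond 5 SD from buffer-only wells, on both duplicate plates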
HEK293 MPD ctr 2-2: second check of TRPC6 modulator effects in parental HEK293 cells; shares compounds with TRPC6 inhibitor; membrane potential dye fluorescence; after compound, maximal acetylcholine stimulation; inhibition, % at 10 µM; AID 488926; hit rate 14% among 2,400;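 active = membrane potential signal drops by more than 5 SD from the mean control signal, in both duplicate plates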
TRPC4/MOR mod: tests whether TRPC6 modulators also affect mouse TRPC4. hit rate 69% among 2,400. percent change from control (negative = decrease, positive = increase), % at 10 µM. shares compounds with TRPC6 inhibitor. HEK293 TRPC4/mu-opioid, membrane potential fluorescence. AID 488927;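 active = membrane potential signal moved up or down beyond 5 SD of buffer control wells, in both duplicate plates, actives on both sides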
TRPC4/MOR inh 2: second check of whether TRPC6 modulators also affect mouse TRPC4 | shares compounds with TRPC6 inhibitor | HEK293 TRPC4/mu-opioid, membrane potential dye fluorescence; stimulated with maximal-effect DAMGO | inhibition, % at 10 µM | AID 488928 | hit rate 55% among 2,400;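 active = drop in membrane potential signal beyond 5 SD of the control wells in both duplicate plates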;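 also: TRPC4 counter screen for TRPC6 hits run under conditions tuned for TRPC6 not TRPC4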
TRPC6 inh conf: mouse TRPC6 inhibitor confirmation. shares compounds with TRPC6 inhibitor. HEK293-TRPC6, membrane potential dye, ACh-evoked depolarization. inhibition, % at 10 µM. hit rate 43% among 3,300;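 active = fluorescence ratio falls more than 5 SD below the full-stimulation control mean, in both duplicate runs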;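 also: integrated fluorescence ratio of peak minus minimum over baseline after agonist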
TRPC6 act conf: mouse TRPC6 activator confirmation; shares compounds with TRPC6 inhibitor; HEK293-TRPC6 membrane potential dye fluorescence, FDSS; activation, % at 10 µM; hit rate 11% among 2,800;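 active = ratio signal rise beyond 5 SD above unstimulated control wells' mean, seen in both duplicate runs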
Numbers stand for hits; i = inactive; nt = not tested or not shown.

SMILES	TRPC4 block	TRPC6 activator	TRPC6 inhibitor	TRPC4 act	TRPC4 potent	HEK293 MPD ctr-2	HEK293 MPD ctr 2-2	TRPC4/MOR mod	TRPC4/MOR inh 2	TRPC6 inh conf	TRPC6 act conf	others
Cc1cccc(N2CCN(C(=O)C3COc4ccccc4O3)CC2)c1C (stereo unspecified)	i	i	-5.1	i	i	i	i	i	i	42%	nt
c1csc(-c2nn3c(C4COc5ccccc5O4)nnc3s2)c1 (stereo unspecified)	i	i	-12.2	i	i	i	i	i	i	i	i
Cc1cc(C)cc(N(CCC#N)C(=O)COC(=O)C2CCN(c3ccc(C(F)(F)F)cn3)CC2)c1	i	i	-6.4	i	i	i	i	14%	i	i	i
CCOC(=O)/C(=N\Nc1ccccc1[N+](=O)[O-])c1csc(N)n1	i	i	-5.18	i	i	i	i	-18.5%	i	i	i
COC(=O)c1cccc(NC(=O)CSc2nnc(C3CC3)n2C)c1	i	i	i	i	i	nt	nt	nt	nt	nt	nt
Cc1ccc(NC(=O)C2CC2C)cc1S(=O)(=O)N1CCOCC1 (stereo unspecified)	i	i	i	i	i	nt	nt	nt	nt	nt	nt
CC(=O)c1cccc(N2C(=NC(=O)C3CC3)SC3CS(=O)(=O)CC32)c1 (stereo unspecified)	i	i	i	i	i	nt	nt	nt	nt	nt	nt
Cc1cc(C)cc(N(C(=O)CNC(=O)c2ccco2)C(C(=O)NC2CCCCC2)c2ccncc2)c1 (stereo unspecified)	i	i	i	i	i	nt	nt	nt	nt	nt	nt
CCc1ccccc1NS(=O)(=O)c1ccc2c(c1)NC(=O)CC(=O)N2	i	i	-9.36	i	i	nt	nt	nt	nt	i	i	TRPC4 sel inh 2=i;TRPC4 spec=i;HEK293 MPD ctr 2-1=i;HEK293 MPD ctr-1=i
OC(C#CCN1CCCC1)(c1ccccc1)c1ccccc1	i	i	-8.7	i	i	nt	nt	nt	nt	66%	nt	TRPC4 sel inh 2=i;TRPC4 spec=2.5%;HEK293 MPD ctr 2-1=-14%;HEK293 MPD ctr-1=5.6%
COc1ccc(Cl)cc1NC(=O)CCNS(=O)(=O)c1cccc2nonc12	i	i	i	i	i	nt	nt	nt	nt	nt	nt
COC(=O)c1c(N)n(CCCN2CCOCC2)c2nc3ccccc3nc12	i	i	-5.1	i	i	-72%	i	-16%	i	i	i
Cc1ccc(F)cc1NC(=O)N1CCN(c2ccnc3cc(Cl)ccc23)CC1	i	i	-5.26	i	i	-94.5%	i	-23.5%	i	i	i
CN1CCN(c2ncccc2S(=O)(=O)N2CCCCC2)CC1	i	i	-7	i	i	nt	nt	nt	nt	78%	i	TRPC4 sel inh 2=i;TRPC4 spec=-0.1%;HEK293 MPD ctr 2-1=-41%;HEK293 MPD ctr-1=0.9%
Cc1ccc(C)c(OCCCN2CCNCC2)c1	i	i	i	i	i	nt	nt	nt	nt	nt	nt
COc1ccccc1N1C(=O)CC(N2CCN(c3ccc(Cl)cc3)CC2)C1=O (stereo unspecified)	i	i	i	i	i	nt	nt	nt	nt	nt	nt
CC1CCCC(C)N1CCCNC(=O)Cn1c(=O)c2cccn2c2cccnc21 (stereo unspecified)	i	i	i	i	i	nt	nt	nt	nt	nt	nt
O=C(CNc1ccc(Oc2ccccc2)cc1)N1CCOCC1	i	i	-5.7	i	i	i	i	i	i	i	i
c1ccc(-c2nc(NCCCn3ccnc3)c3ccccc3n2)cc1	i	i	-5.2	i	i	-220%	i	-50%	72%	61%	i
Cc1cc(C)n2nc(C(=O)N/N=C/c3ccccc3Cl)nc2n1	i	i	i	i	i	nt	nt	nt	nt	nt	nt
COc1cc(CNCCc2ccc(S(N)(=O)=O)cc2)ccc1OCC(=O)NC1CCCCC1	i	11.8	-12.1	47	i	i	i	i	i	i	i
Nc1cc2ccncc2c2ccccc12	i	i	-11	i	i	-380.0%	77.5%	-71.5%	85.5%	74.0%	i
Cc1cc(OC(=O)c2cccc(Cl)c2)c([N+](=O)[O-])c(=O)[nH]1	i	i	i	i	i	nt	nt	nt	nt	nt	nt
Cc1cccc(OCCn2ccnc2)c1	i	i	i	i	i	nt	nt	nt	nt	nt	nt
O=C(O)COc1ccc(/C=C/c2nc3ccc([N+](=O)[O-])cc3s2)cc1	i	i	-8.5	i	i	nt	nt	nt	nt	i	i	TRPC4 sel inh 2=i;TRPC4 spec=-30%;HEK293 MPD ctr 2-1=i;HEK293 MPD ctr-1=-426%
SMILES	TRPC4 block	TRPC6 activator	TRPC6 inhibitor	TRPC4 act	TRPC4 potent	HEK293 MPD ctr-2	HEK293 MPD ctr 2-2	TRPC4/MOR mod	TRPC4/MOR inh 2	TRPC6 inh conf	TRPC6 act conf	others
CCOC(=O)C1=C(c2ccccc2)NC(=O)NC1c1ccsc1 (stereo unspecified)	i	i	i	i	i	nt	nt	nt	nt	nt	nt
C=CCn1c(=N)c(C(=O)NCCCOC)cc2c(=O)n3cc(C)ccc3nc21	i	i	-7.53	i	i	nt	nt	nt	nt	i	i	TRPC4 sel inh 2=i;TRPC4 spec=2.7%;HEK293 MPD ctr 2-1=-54.0%;HEK293 MPD ctr-1=4.9%
Cc1ccc(NC(=O)CCC(=O)n2nc(C)cc2C)c(C)c1	i	i	-5.9	i	i	i	i	i	i	i	i
CN(C)CCN(C(=O)c1ccc2c(c1)OCCO2)c1nc2cc3c(cc2s1)OCO3	i	i	-6.4	i	i	-82%	100%	-24%	92%	88%	i
COc1ccccc1N1CCN(C(=O)c2sc3ncnc(N4CCN(c5ccccn5)CC4)c3c2C)CC1	i	i	i	i	i	nt	nt	nt	nt	nt	nt
Cc1ccc(C)c(OCCCCN2CCNCC2)c1C	i	i	-5.6	i	15	i	i	i	50%	53%	nt
Cc1cccc(-c2sc(Nc3ccccc3)n[n+]2-c2ccc(F)cc2)c1	i	i	i	i	i	nt	nt	nt	nt	nt	nt
CCOC(=O)c1c(N)n(-c2ccc(N)cc2)c2nc3ccccc3nc12	i	i	i	i	i	nt	nt	nt	nt	nt	nt
CCCC(C)C(=O)Nc1nc(C)c(-c2csc(Nc3ccc(Cl)cc3)n2)s1 (stereo unspecified)	i	i	-6.01	i	i	i	i	i	i	i	i
Clc1ccc(SCCCCN2CCOCC2)cc1	i	i	i	i	i	nt	nt	nt	nt	nt	nt

Assay outcomes (PubChem)
